Assay results reported in ChEMBL document CHEMBL3593164, “Rational Design and Synthesis of Thioridazine Analogues as Enhancers of the Antituberculosis Therapy” (J Med Chem, 2015).

Assays:
[1] = tested on: Mycobacterium tuberculosis; test: Inhibition of multidrug resistance efflux pump in Mycobacterium tuberculosis H37Rv assessed as amikacin MIC at 0.12 ug/ml after 7 days by two-dimensional broth microdilution checkerboard assay; details: 168 h
Outline: (§1)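 M. tuberculosis H37Rv ATCC27294. MICs of INH, RIF, AMK, OFX and EtBr were determined alone and with sub-inhibitory concentrations of test compound by two-dimensional broth microdilution checkerboard. Where a compound's MIC was not determinable, the highest concentration still allowing growth was taken as ½ MIC. FIC = MIC in combination / MIC alone. FIC ≤0.25 was scored as synergism and ≥2 as antagonism.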

[2] = tested on: Mycobacterium tuberculosis; test: Inhibition of multidrug resistance efflux pump in Mycobacterium tuberculosis H37Rv assessed as amikacin MIC at 0.47 ug/ml after 7 days by two-dimensional broth microdilution checkerboard assay; details: 168 h; outline: as §1
[3] = tested on: Mycobacterium tuberculosis; test: Inhibition of multidrug resistance efflux pump in Mycobacterium tuberculosis H37Rv assessed as ethidium bromide MIC at 3.75 ug/ml after 7 days by two-dimensional broth microdilution checkerboard assay; details: 168 h; outline: as §1
[4] = tested on: Mycobacterium tuberculosis; test: Inhibition of multidrug resistance efflux pump in Mycobacterium tuberculosis H37Rv assessed as reduction in ofloxacin MIC at 7.5 ug/ml after 7 days by two-dimensional broth microdilution checkerboard assay
Outline: (§2)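 M. tuberculosis H37Rv two-dimensional broth microdilution checkerboard. MICs of INH, RIF, AMK, OFX or EtBr were determined without and with graded sub-inhibitory compound concentrations, starting at ½ MIC. Where MIC was undeterminable, the highest concentration still permitting growth was taken as ½ MIC. FIC = MIC of antibacterial in combination / MIC alone. FIC ≤0.25 was scored as synergism and ≥2 as antagonism.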

[5] = tested on: Mycobacterium tuberculosis; test: Inhibition of multidrug resistance efflux pump in Mycobacterium tuberculosis H37Rv assessed as rifampin MIC at 0.12 ug/ml after 7 days by two-dimensional broth microdilution checkerboard assay; details: 168 h; outline: as §1
[6] = tested on: Mycobacterium tuberculosis; test: Inhibition of multidrug resistance efflux pump in Mycobacterium tuberculosis H37Rv assessed as reduction in amikacin MIC at 7.5 ug/ml after 7 days by two-dimensional broth microdilution checkerboard assay; outline: as §2
[7] = tested on: Mycobacterium tuberculosis; test: Inhibition of multidrug resistance efflux pump in Mycobacterium tuberculosis H37Rv assessed as amikacin MIC at 1.88 ug/ml after 7 days by two-dimensional broth microdilution checkerboard assay; details: 168 h; outline: as §1
[8] = tested on: Mycobacterium tuberculosis; test: Inhibition of multidrug resistance efflux pump in Mycobacterium tuberculosis H37Rv assessed as isoniazid MIC at 0.23 ug/ml after 7 days by two-dimensional broth microdilution checkerboard assay; details: 168 h; outline: as §1
[9] = tested on: Mycobacterium tuberculosis; test: Inhibition of multidrug resistance efflux pump in Mycobacterium tuberculosis H37Rv assessed as rifampin MIC at 0.23 ug/ml after 7 days by two-dimensional broth microdilution checkerboard assay; details: 168 h; outline: as §1
[10] = tested on: Mycobacterium tuberculosis; test: Inhibition of multidrug resistance efflux pump in Mycobacterium tuberculosis H37Rv assessed as ofloxacin MIC at 0.47 ug/ml after 7 days by two-dimensional broth microdilution checkerboard assay; details: 168 h; outline: as §1
[11] = tested on: Mycobacterium tuberculosis; test: Inhibition of multidrug resistance efflux pump in Mycobacterium tuberculosis H37Rv assessed as ofloxacin MIC at 1.88 ug/ml after 7 days by two-dimensional broth microdilution checkerboard assay; details: 168 h; outline: as §1
[12] = tested on: Mycobacterium tuberculosis; test: Inhibition of multidrug resistance efflux pump in Mycobacterium tuberculosis H37Rv assessed as isoniazid MIC at 0.47 ug/ml after 7 days by two-dimensional broth microdilution checkerboard assay; details: 168 h; outline: as §1
[13] = tested on: Mycobacterium tuberculosis; test: Inhibition of multidrug resistance efflux pump in Mycobacterium tuberculosis H37Rv assessed as isoniazid MIC at 0.12 ug/ml after 7 days by two-dimensional broth microdilution checkerboard assay; details: 168 h; outline: as §1
[14] = tested on: Mycobacterium tuberculosis; test: Inhibition of multidrug resistance efflux pump in Mycobacterium tuberculosis H37Rv assessed as reduction in rifampin MIC at 7.5 ug/ml after 7 days by two-dimensional broth microdilution checkerboard assay; outline: as §2
[15] = tested on: Mycobacterium tuberculosis; test: Inhibition of multidrug resistance efflux pump in Mycobacterium tuberculosis H37Rv assessed as reduction in ethidium bromide MIC at 7.5 ug/ml after 7 days by two-dimensional broth microdilution checkerboard assay; outline: as §2
[16] = tested on: Mycobacterium tuberculosis; test: Inhibition of multidrug resistance efflux pump in Mycobacterium tuberculosis H37Rv assessed as ofloxacin MIC at 7.5 ug/ml after 7 days by two-dimensional broth microdilution checkerboard assay; details: 168 h; outline: as §2
[17] = tested on: Mycobacterium tuberculosis; test: Inhibition of multidrug resistance efflux pump in Mycobacterium tuberculosis H37Rv assessed as amikacin MIC at 0.23 ug/ml after 7 days by two-dimensional broth microdilution checkerboard assay; details: 168 h; outline: as §1
[18] = tested on: Mycobacterium tuberculosis; test: Inhibition of multidrug resistance efflux pump in Mycobacterium tuberculosis H37Rv assessed as ethidium bromide MIC at 7.5 ug/ml after 7 days by two-dimensional broth microdilution checkerboard assay; details: 168 h; outline: as §2
[19] = tested on: Mycobacterium tuberculosis; test: Inhibition of multidrug resistance efflux pump in Mycobacterium tuberculosis H37Rv assessed as ofloxacin MIC at 0.94 ug/ml after 7 days by two-dimensional broth microdilution checkerboard assay; details: 168 h; outline: as §1
[20] = tested on: Mycobacterium tuberculosis; test: Inhibition of multidrug resistance efflux pump in Mycobacterium tuberculosis H37Rv assessed as rifampin MIC at 3.75 ug/ml after 7 days by two-dimensional broth microdilution checkerboard assay; details: 168 h; outline: as §1
[21] = tested on: Mycobacterium tuberculosis; test: Inhibition of multidrug resistance efflux pump in Mycobacterium tuberculosis H37Rv assessed as ofloxacin MIC at 0.12 ug/ml after 7 days by two-dimensional broth microdilution checkerboard assay; details: 168 h; outline: as §1
[22] = tested on: Mycobacterium tuberculosis; test: Inhibition of multidrug resistance efflux pump in Mycobacterium tuberculosis H37Rv assessed as amikacin MIC at 1 ug/ml after 7 days by two-dimensional broth microdilution checkerboard assay; details: 168 h; outline: as §2
[23] = tested on: Mycobacterium tuberculosis; test: Inhibition of multidrug resistance efflux pump in Mycobacterium tuberculosis H37Rv assessed as reduction in ethidium bromide MIC at 32 ug/ml after 7 days by two-dimensional broth microdilution checkerboard assay; outline: as §2
[24] = tested on: Mycobacterium tuberculosis; test: Inhibition of multidrug resistance efflux pump in Mycobacterium tuberculosis H37Rv assessed as ethidium bromide MIC at 1 ug/ml after 7 days by two-dimensional broth microdilution checkerboard assay; details: 168 h; outline: as §2
[25] = tested on: Mycobacterium tuberculosis; test: Inhibition of multidrug resistance efflux pump in Mycobacterium tuberculosis H37Rv assessed as rifampin MIC at 2 ug/ml after 7 days by two-dimensional broth microdilution checkerboard assay; details: 168 h
[26] = tested on: Mycobacterium tuberculosis; test: Inhibition of multidrug resistance efflux pump in Mycobacterium tuberculosis H37Rv assessed as reduction in amikacin MIC at 32 ug/ml after 7 days by two-dimensional broth microdilution checkerboard assay; outline: as §2
[27] = tested on: Mycobacterium tuberculosis; test: Inhibition of multidrug resistance efflux pump in Mycobacterium tuberculosis H37Rv assessed as reduction in isoniazid MIC at 64 ug/ml after 7 days by two-dimensional broth microdilution checkerboard assay; outline: as §2
[28] = tested on: Mycobacterium tuberculosis; test: Inhibition of multidrug resistance efflux pump in Mycobacterium tuberculosis H37Rv assessed as rifampin MIC at 1 ug/ml after 7 days by two-dimensional broth microdilution checkerboard assay; details: 168 h; outline: as §2
[29] = tested on: Mycobacterium tuberculosis; test: Inhibition of multidrug resistance efflux pump in Mycobacterium tuberculosis H37Rv assessed as ofloxacin MIC at 1 ug/ml after 7 days by two-dimensional broth microdilution checkerboard assay; details: 168 h; outline: as §2
[30] = tested on: Mycobacterium tuberculosis; test: Inhibition of multidrug resistance efflux pump in Mycobacterium tuberculosis H37Rv assessed as reduction in ethidium bromide MIC at 128 ug/ml after 7 days by two-dimensional broth microdilution checkerboard assay
[31] = tested on: Mycobacterium tuberculosis; test: Inhibition of multidrug resistance efflux pump in Mycobacterium tuberculosis H37Rv assessed as reduction in rifampin MIC at 4 ug/ml after 7 days by two-dimensional broth microdilution checkerboard assay; outline: as §2

**Q.** Which results are given for `CSc1ccc2c(c1)N(CCC1CCCCN1C)c1ccccc1S2` (stereo unspecified) [THIORIDAZINE]?
**A.** MIC [1]: 1 µg/mL; MIC [2]: 1 µg/mL; MIC [3]: 3.12 µg/mL; fold change (FC) [4]: >128; MIC [5]: 1 µg/mL; fold change (FC) [6]: >128; MIC [7]: 1 µg/mL; MIC [8]: 0.1 µg/mL; MIC [9]: 1 µg/mL; MIC [10]: 1 µg/mL; MIC [11]: 1 µg/mL; MIC [12]: 0.1 µg/mL; MIC [13]: 0.1 µg/mL; fold change (FC) [14]: >64; fold change (FC) [15]: >64; MIC [16]: < 0.0156 µg/mL; MIC [17]: 1 µg/mL; MIC [18]: < 0.195 µg/mL; MIC [19]: 1 µg/mL; MIC [20]: 1 µg/mL; MIC [21]: 1 µg/mL

**Q.** With `CN1CCCCC1CCn1c2ccccc2c2ccccc21` (racemic) as the molecule, how does the MIC [22] read?
**A.** 1 µg/mL

**Q.** What about the “fold change (FC)” value [23] of the same molecule?
**A.** 4

**Q.** What about the MIC [24] of the same molecule?
**A.** 12.5 µg/mL

**Q.** What about the MIC [25] of the same molecule?
**A.** 1 µg/mL

**Q.** And the “fold change (FC)” value [26]?
**A.** 4

**Q.** What about the “fold change (FC)” value [27] of the same molecule?
**A.** >128

**Q.** What about the MIC [28] of the same molecule?
**A.** 1 µg/mL

**Q.** And the MIC [29]?
**A.** 1 µg/mL

**Q.** For `CN1CCCCC1CCn1ccc2ccc(Br)cc21` (racemic), which “fold change (FC)” value [30] is on record?
**A.** >164

**Q.** For `COc1ccc(N(CCC2CCCCN2C)C(C)C)cc1OC` (racemic), which “fold change (FC)” value [31] is on record?
**A.** 4
